Results collected from several papers.
Lines come from different studies, so protocols differ.
EGFR del746-750: Epidermal growth factor receptor (EGFR, Homo sapiens, UniProt P00533, del746-750)
EGFR: Epidermal growth factor receptor (EGFR, Homo sapiens, UniProt P00533)
EGFR del752-759: Epidermal growth factor receptor (EGFR, Homo sapiens, UniProt P00533, del752-759)

Structure (SMILES) | target | read-out | mode | technique | tested at | endpoint | value
CCCCC(=O)Nc1ccc(-c2ccc3ncn(CCC)c(=O)c3c2)cn1 | Epidermal growth factor receptor (EGFR, Homo sapiens, UniProt P00533, T790M) | binding | – | competition with immobilised ligand | 0.5 µM | remaining binding | 100%
C[C@H]1CC[C@H](n2c3cnccc3c3cnc(Nc4ccc5c(n4)CCN(C(=O)CO)C5)nc32)CC1 | EGFR del746-750 | cell-free assay | – | – | 1 µM | remaining signal | 84%
COc1ccc2oc(-c3ccc4nc(N)oc4c3)c/c(=N\c3ccccc3NC(=O)CCN)c2c1 | EGFR | binding | – | – | 1 µM | remaining binding | 97%
CS(=O)(=NC#N)c1ccccc1Nc1nc(Nc2ccc(CO)nc2)ncc1Cl (stereo not shown) | EGFR | enzyme activity | inhibitor | radiometric | 1 µM | remaining activity | 98.3%
Cc1ccc(NC(=O)c2ccnc(C(F)(F)F)c2)cc1-c1cc(OCCO)nc(N2CCOCC2)c1 | Epidermal growth factor receptor (EGFR, Homo sapiens, UniProt P00533, G719S) | binding | – | – | 1 µM | remaining binding | 100%
CC#CC(=O)N1CCC[C@H]1c1nc(-c2ccc(C(=O)Nc3ccccn3)cc2)c2c(N)nccn12 | EGFR del752-759 | enzyme activity | inhibitor | – | 1 µM | inhibition | 0%
CNC(=O)c1ccccc1Nc1nc(Nc2ccc(CO)cc2)ncc1Cl | EGFR | enzyme activity | inhibitor | radiometric | 1 µM | remaining activity | 7.68%
N#Cc1ccc(NC(=O)Nc2ccccc2)cc1 | EGFR | cell-free assay | – | competition with immobilised ligand | 25 µM | remaining binding | 87%
C#Cc1cnc(Nc2ccc(CO)cc2)nc1Nc1ccccc1C(=O)NC | EGFR | enzyme activity | inhibitor | radiometric | 1 µM | remaining activity | 10.1%
C=CC(=O)N1CCC([C@@H]2CCNc3c(C(N)=O)c(-c4ccc(Oc5ccccc5)cc4)nn32)CC1 | EGFR del746-750 | cell-free assay | – | – | 1 µM | inhibition | 21%
CN1CCN(C(=O)c2ccc(NC(=O)Nc3ccc(N(C)c4ccnc(Nc5ccc(CS(C)(=O)=O)cc5)n4)cc3)cc2)CC1 | EGFR del752-759 | binding | – | – | 1 µM | remaining binding | 100%
C1=C/COCc2cc(ccc2OCCN2CCCC2)Nc2nccc(n2)-c2cccc(c2)COC/1 | Epidermal growth factor receptor (EGFR, Homo sapiens, UniProt P00533, A750P/del747-749) | binding | – | – | 0.1 µM | remaining binding | 67%
C#Cc1cnc(Nc2ccnc(CO)c2)nc1Nc1ccccc1S(C)(=O)=NC#N (stereo not shown) | Epidermal growth factor receptor (EGFR, Homo sapiens, UniProt P00533, L858R) | cell-free assay | – | – | 1 µM | remaining signal | 63%
COc1c(Cl)cccc1Nc1c(-c2ccncc2OC[C@@H]2COCCO2)[nH]c2c1C(=O)NCC2 | EGFR | enzyme activity | inhibitor | radiometric | 1 µM | inhibition | > 80%
COc1ccc2[nH]c3c4[nH]c5ccc(OC)cc5c4c4c(c3c2c1)C(=O)NC4=O | Epidermal growth factor receptor (EGFR, Homo sapiens, UniProt P00533, L861Q) | binding | – | – | 1 µM | remaining binding | 71%
CO[C@@H]1[C@H](N(C)C(=O)c2ccccc2)C[C@H]2O[C@]1(C)n1c3ccccc3c3c4c(c5c6ccccc6n2c5c31)C(=O)NC4 | Epidermal growth factor receptor (EGFR, Homo sapiens, UniProt P00533, G719C) | enzyme activity | inhibitor | – | 1 µM | inhibition | 17%
